# Experimental data published in ChEMBL document CHEMBL4706633, “Design, Synthesis, and Biological Evaluation of a Series of Oxazolone Carboxamides as a Novel Class of Acid Ceramidase Inhibitors” (J Med Chem, 2020).
# The source made the active and inactive calls. The calls are words filed in the database; no cut-off is given here.
# Experiments:
# [1] = Half life in mouse plasma at 2 uM by LC/MS-MS analysis; type: ADME, cell-free
# In short: (§1)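 Kinetic aqueous solubility was measured in PBS, pH 7.4. Metabolic stability was measured as t1/2 in mouse plasma and mouse liver microsomes, with microsomal data also given as % compound remaining at 1 h. Values are means of at least two independent experiments, each in two technical replicates.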
# [2] = Stability in mouse liver microsomes at 4.6 uM in presence of NADPH after 60 mins by LC/MS-MS analysis; type: ADME, Microsome; settings: read-out: Stabilty; in short: as §1
# [3] = Clearance in C57BL/6 mouse at 10 mg/kg, po measured up to 4 hrs by LC/MS-MS analysis; type: ADME, organism-based; settings: in vivo
# [4] = Volume of distribution at steady state in C57BL/6 mouse at 10 mg/kg, po measured up to 4 hrs by LC/MS-MS analysis; type: ADME, organism-based; settings: in vivo
# [5] = Elimination half life in C57BL/6 mouse at 10 mg/kg, po measured up to 4 hrs by LC/MS-MS analysis; type: ADME, organism-based; settings: in vivo
# In short: (§2)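 C57BL/6 mice were dosed intravenously at 3 mg/kg or orally at 10 mg/kg. Plasma PK parameters were derived per route: clearance, Vdss and t1/2 after i.v. dosing, and tmax, Cmax, t1/2 and AUC after oral dosing. Oral bioavailability F was estimated from the oral and i.v. exposures.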
# [6] = Cmax in C57BL/6 mouse at 10 mg/kg, po measured up to 4 hrs by LC/MS-MS analysis; type: ADME, organism-based; design: route oral, dose 10 mg/kg, time <=4; settings: in vivo; in short: as §2
# [7] = target: T1, Acid ceramidase (Homo sapiens) (UniProt Q13510); experiment: Inhibition of acid ceramidase in human SH-SY5Y cells assessed as reduction in sphingolipid levels at 1 to 10 uM incubated for 3 hrs by LC-MS analysis; type: cell-based; settings: dose 1-10 µM
# T1 sequence (whole entry): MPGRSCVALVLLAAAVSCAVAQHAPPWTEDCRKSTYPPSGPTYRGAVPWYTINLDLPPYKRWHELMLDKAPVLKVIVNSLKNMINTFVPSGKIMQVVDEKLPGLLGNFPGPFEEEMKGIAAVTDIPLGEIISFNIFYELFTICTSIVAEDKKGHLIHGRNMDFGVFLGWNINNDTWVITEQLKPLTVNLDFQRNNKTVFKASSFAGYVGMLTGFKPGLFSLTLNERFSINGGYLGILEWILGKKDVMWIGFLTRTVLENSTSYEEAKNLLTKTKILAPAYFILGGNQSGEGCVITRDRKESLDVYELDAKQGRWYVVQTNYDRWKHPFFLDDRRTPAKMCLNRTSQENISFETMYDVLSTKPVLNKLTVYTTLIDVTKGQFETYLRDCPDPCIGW
# In short: (§3)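 SH-SY5Y human neuroblastoma cells were exposed for 3 h at 1, 2.5, 5 or 10 μM. Cellular sphingolipids (Cer species, So, SM, HexCer) were quantified by LC/MS. Data are means ± SEM of at least six determinations, with experiments repeated twice. Significance was taken at p < 0.05.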
# [8] = target: T1, Acid ceramidase (Homo sapiens); experiment: Inhibition of acid ceramidase in human SH-SY5Y cells assessed as reduction in sphingosine level at 10 uM incubated for 1 to 6 hrs by LC-MS analysis; type: cell-based; settings: time 1-6 hrs
# In short: (§4)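 SH-SY5Y neuroblastoma cultures were treated at 10 μM for 1, 3 or 6 h. Intracellular sphingolipids (Cer, So, SM, HexCer) were then identified and quantified by LC/MS.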
# SH-SY5Y [9] = experiment: Effect on HexCer (d18:1/16:0) levels in human SH-SY5Y cells at 1 to 10 uM incubated for 3 hrs by LC-MS analysis; type: functional, cell-based; settings: dose 1-10 µM; in short: as §3
# [10] = target: T1, Acid ceramidase (Homo sapiens); experiment: Inhibition of acid ceramidase in human SH-SY5Y cells assessed as intracellular accumulation of Cer (d18:0/16:0) at 1 to 10 uM incubated for 3 hrs by LC-MS analysis; type: cell-based; settings: dose 1-10 µM; in short: as §3
# [11] = target: T2, N-acylethanolamine-hydrolyzing acid amidase (Homo sapiens) (UniProt Q02083); experiment: Inhibition of human NAAA up to 125 uM; settings: dose microM <=125
# T2 sequence (whole entry): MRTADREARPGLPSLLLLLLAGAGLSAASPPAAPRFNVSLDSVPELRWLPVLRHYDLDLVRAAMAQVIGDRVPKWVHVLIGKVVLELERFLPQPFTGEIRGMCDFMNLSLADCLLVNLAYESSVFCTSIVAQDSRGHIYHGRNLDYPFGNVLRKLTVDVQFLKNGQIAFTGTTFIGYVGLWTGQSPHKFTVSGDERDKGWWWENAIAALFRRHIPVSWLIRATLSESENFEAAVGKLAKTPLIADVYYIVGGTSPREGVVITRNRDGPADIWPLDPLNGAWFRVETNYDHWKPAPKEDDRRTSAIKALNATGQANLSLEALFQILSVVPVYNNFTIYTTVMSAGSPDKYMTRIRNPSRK
# [12] = Oral bioavailability in C57BL/6 mouse at 10 mg/kg measured up to 4 hrs by LC/MS-MS analysis; type: ADME, organism-based; settings: in vivo; in short: as §2
# [13] = Elimination half life in C57BL/6 mouse at 3 mg/kg, iv measured up to 4 hrs by LC/MS-MS analysis; type: ADME, organism-based; settings: in vivo; in short: as §2
# [14] = target: T1, Acid ceramidase (Homo sapiens); experiment: Inhibition of acid ceramidase in human SH-SY5Y cells assessed as intracellular accumulation of Cer (d18:1/16:0) at 10 uM incubated for 1 to 6 hrs by LC-MS analysis; type: cell-based; settings: time 1-6 hrs; in short: as §4
# [15] = target: T1, Acid ceramidase (Homo sapiens); experiment: Inhibition of acid ceramidase in human SH-SY5Y cells assessed as intracellular accumulation of Cer (d18:0/16:0) at 10 uM incubated for 1 to 6 hrs by LC-MS analysis; type: cell-based; settings: time 1-6 hrs; in short: as §4
# [16] = Tmax in C57BL/6 mouse at 10 mg/kg, po measured up to 4 hrs by LC/MS-MS analysis; type: ADME, organism-based; settings: in vivo; in short: as §2
# [17] = Volume of distribution at steady state in C57BL/6 mouse at 3 mg/kg, iv measured up to 4 hrs by LC/MS-MS analysis; type: ADME, organism-based; settings: in vivo; in short: as §2
# [18] = Kinetic solubility in pH 7.4 PBS buffer at 250 uM incubated for 1 hr by UPLC/MS analysis; type: physicochemical; settings: read-out: Kinetic_solubility; in short: as §1
# [19] = Half life in mouse liver microsomes at 4.6 uM in presence of NADPH by LC/MS-MS analysis; type: ADME, Microsome; in short: as §1
# [20] = AUC in C57BL/6 mouse at 3 mg/kg, iv measured up to 4 hrs by LC/MS-MS analysis; type: ADME, organism-based; design: route intravenous, dose 3 mg/kg, time <=4; settings: in vivo
# SH-SY5Y [21] = experiment: Effect on SM (d18:1/16:0) levels in human SH-SY5Y cells at 1 to 10 uM incubated for 3 hrs by LC-MS analysis; type: functional, cell-based; settings: dose 1-10 µM; in short: as §3
# SH-SY5Y [22] = experiment: Effect on SM (d18:1/16:0) levels in human SH-SY5Y cells at 10 uM incubated for 1 to 6 hrs by LC-MS analysis; type: functional, cell-based; settings: time 1-6 hrs; in short: as §4
# [23] = target: T1, Acid ceramidase (Homo sapiens); experiment: Irreversible covalent inhibition of human acid ceramidase using N-lauroyl ceramide incubated for 1 hr by LC/MS analysis
# [24] = AUC in C57BL/6 mouse at 10 mg/kg, po measured up to 4 hrs by LC/MS-MS analysis; type: ADME, organism-based; design: route oral, dose 10 mg/kg, time <=4; settings: in vivo; in short: as §2
# SH-SY5Y [25] = experiment: Effect on HexCer (d18:1/16:0) levels in human SH-SY5Y cells at 10 uM incubated for 1 to 6 hrs by LC-MS analysis; type: functional, cell-based; settings: time 1-6 hrs; in short: as §4
# [26] = target: T1, Acid ceramidase (Homo sapiens); experiment: Inhibition of acid ceramidase in human SH-SY5Y cells assessed as reduction in sphingolipid levels at 10 uM incubated for 1 to 6 hrs by LC-MS analysis; type: cell-based; settings: time 1-6 hrs, TDE = time-dependent effect; in short: as §4
# [27] = target: T1, Acid ceramidase (Homo sapiens); experiment: Inhibition of acid ceramidase in human SH-SY5Y cells assessed as intracellular accumulation of Cer (d18:1/16:0) at 1 to 10 uM incubated for 3 hrs by LC-MS analysis; type: cell-based; settings: dose 1-10 µM; in short: as §3
# Acid ceramidase = target: T3, Acid ceramidase (Homo sapiens, UniProt Q13510); experiment: Inhibition of human acid ceramidase using Rbm14-12 fluorogenic substrate incubated for 1 hr by fluorescence assay; settings: read-out: IC50
# T3 sequence (Q13510 whole entry): T1 sequence (whole entry)
# [28] = target: T1, Acid ceramidase (Homo sapiens); experiment: Inhibition of acid ceramidase in human SH-SY5Y cells assessed as reduction in sphingosine level at 1 to 10 uM incubated for 3 hrs by LC-MS analysis; type: cell-based; settings: dose 1-10 µM; in short: as §3
smiles,measurement,setting,value
CCCCCNC(=O)n1cc(-c2ccc(F)cc2C2CCN(C)CC2)oc1=O,t1/2,[1],1.83 h
same,"remaining at 1 h, 4.6 µM",[2],74%
same,CL/F,[3],155 mL/min/kg
same,Vdss,[4],32.877 L/kg
same,beta t1/2,[5],2.45 h
same,Cmax,[6],278 ng/mL
same,inhibition,[7],Dose-dependent effect
same,inhibition,[8],Active
same,Activity,SH-SY5Y [9],inactive
same,inhibition,[10],Dose-dependent effect
same,inhibition,[11],inactive
same,F,[12],40%
same,beta t1/2,[13],1.98 h
same,inhibition,[14],Active
same,inhibition,[15],Active
same,Tmax,[16],0.5 h
same,Vdss,[17],12.426 L/kg
same,"solubility kinetic at 1 h, 250 µM",[18],> 250 µM
same,t1/2,[19],> 1 h
same,AUC,[20],31978 ng·min/mL
same,Activity,SH-SY5Y [21],inactive
same,Activity,SH-SY5Y [22],inactive
same,inhibition,[23],Active
same,AUC,[24],42525 ng·min/mL
same,Activity,SH-SY5Y [25],inactive
same,inhibition,[26],Tde
same,inhibition,[27],Dose-dependent effect
same,IC50,Acid ceramidase,129 nM
same,inhibition,[28],Dose-dependent effect
